Reference: article PMC10170627 (RSC Chemical Biology, 2023)
Starred links: 1 amine or outer side, 2 acyl side, 3 side chain; linkers in the order of their positions; H or OH if unused. Positions of bridges follow the written chain, without caps; N, C: chain ends. Non-standard residues stand in square brackets, D forms with d. Residues, ends and D or L forms follow the SMILES beside them. Chains are numbered I, II in the order given. Actinocin(9to1) = Cc1c2oc3c(C)ccc(C(=O)[*:1])c3nc-2c(C(=O)[*:2])c(N)c1=O; NMeV = CN[C@H](C(=O)O)C(C)C; Sar = CNCC(=O)O

How the values were obtained:
NCI 60-cell line panel = NCI 60-cell line panel COMPARE analysis; type: cell-based; conditions: five-dose data, Standard Agents GI50 library; 48 h
NPM1 = test: Nucleophosmin; type: cell-based, human; conditions: A549; 24 h; 5 nM actinomycin D, 5 μM cisplatin, 5 μM compound 1
E. coli DNA gyrase = E. coli DNA gyrase (Escherichia coli, UniProt P0AES4+P0AES6); test: Inhibition of DNA gyrase activity; type: biochemical; conditions: positive control
[1] = system: HeLa parental and XPA knockout cells; test: HeLa parental and XPA knockout cytotoxicity; type: cell-based; conditions: 72 h
E. coli BL21(DE3) [2] = test: Bacterial cytological profiling; type: cell-based, Escherichia coli
HEL299 = test: Cell cytotoxicity; type: cell-based; conditions: read-out: IC50 (St. dev.) HEL299; 72 h; triplicate
How it was run: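 Healthy lung fibroblasts were treated with each test compound. IC50 is the average of triplicate measurements, reported with standard deviation. Selectivity index is the HEL299 IC50 divided by the A549 IC50.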

E. coli BL21(DE3) [3] = test: Bacteria growth inhibition; type: cell-based, Escherichia coli; conditions: 0-100 μM, 16 h
How it was run: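 MIC taken as the lowest test compound concentration at which no bacterial growth was observed.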

DU145 spheroids = test: Cytotoxicity in DU145 spheroids; type: cell-based; conditions: read-out: IC50 (St. dev.) DU145 spheroids; 72 h; triplicate
HL-60 = conditions: read-out: IC50 (St. dev.) HL-60; ref prior work (footnote d); cited from earlier work

E. coli DNA gyrase, sequence (P0AES4 whole entry, one chain of several): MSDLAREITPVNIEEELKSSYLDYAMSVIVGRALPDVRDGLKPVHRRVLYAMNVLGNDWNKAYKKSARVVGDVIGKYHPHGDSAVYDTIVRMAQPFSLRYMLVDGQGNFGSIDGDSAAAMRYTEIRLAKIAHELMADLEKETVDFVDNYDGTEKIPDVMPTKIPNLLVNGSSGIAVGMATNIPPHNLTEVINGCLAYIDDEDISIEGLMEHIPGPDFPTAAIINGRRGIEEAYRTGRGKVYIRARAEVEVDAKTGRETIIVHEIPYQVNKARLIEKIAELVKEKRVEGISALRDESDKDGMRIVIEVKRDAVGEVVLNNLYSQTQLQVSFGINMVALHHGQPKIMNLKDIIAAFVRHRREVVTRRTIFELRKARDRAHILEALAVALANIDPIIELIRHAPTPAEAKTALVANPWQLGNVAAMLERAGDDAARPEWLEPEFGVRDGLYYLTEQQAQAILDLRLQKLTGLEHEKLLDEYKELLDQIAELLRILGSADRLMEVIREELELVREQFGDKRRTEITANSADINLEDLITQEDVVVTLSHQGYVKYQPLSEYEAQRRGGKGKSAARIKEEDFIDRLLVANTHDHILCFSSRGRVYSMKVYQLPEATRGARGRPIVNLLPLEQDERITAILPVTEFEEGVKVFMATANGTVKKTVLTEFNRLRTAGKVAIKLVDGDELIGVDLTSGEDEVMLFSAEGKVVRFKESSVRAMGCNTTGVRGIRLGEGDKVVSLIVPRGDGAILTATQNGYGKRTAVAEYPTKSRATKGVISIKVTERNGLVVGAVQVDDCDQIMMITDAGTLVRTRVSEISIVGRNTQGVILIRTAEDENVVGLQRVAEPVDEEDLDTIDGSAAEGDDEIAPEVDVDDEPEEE

SMILES	COMPARE correlation (Pearson correlation coefficient) to compound 2 (NCI 60-cell line panel)	bacterial growth inhibition (E. coli BL21(DE3) [3])	further results
Cc1c2oc3c(C)ccc(C(=O)N[C@@H]4C(=O)N[C@H](C(C)C)C(=O)N5CCC[C@H]5C(=O)N(C)CC(=O)N(C)[C@@H](C(C)C)C(=O)O[C@@H]4C)c3nc-2c(C(=O)N[C@@H]2C(=O)N[C@H](C(C)C)C(=O)N3CCC[C@H]3C(=O)N(C)CC(=O)N(C)[C@@H](C(C)C)C(=O)O[C@@H]2C)c(N)c1=O [Actinomycin D] (I: T[dV]P[Sar][NMeV] / II: T[dV]P[Sar][NMeV]; ester I:1-I:C, II:1-II:C; linker I:N-II:N via Actinocin(9to1))	0.69		NPM1 distribution phenotype (NPM1): delocalized NPM1 phenotype
N.N.O=C([O-])C1(C(=O)[O-])CCC1.[Pt+2] [Carboplatin]	0.12		
CO[C@@H]1[C@H](O)C[C@@H](O[C@@H]2C[C@H](Oc3cc4cc5c(c(O)c4c(O)c3C)C(=O)[C@@H](O[C@H]3C[C@@H](O[C@H]4C[C@@H](O[C@H]6C[C@](C)(O)[C@@H](OC(C)=O)[C@H](C)O6)[C@H](O)[C@@H](C)O4)[C@H](O)[C@@H](C)O3)[C@H]([C@H](OC)C(=O)[C@@H](O)[C@@H](C)O)C5)O[C@H](C)[C@@H]2OC(C)=O)O[C@@H]1C [Chromomycin A3]	0.85		
O=C(O)c1cn(C2CC2)c2cc(N3CCNCC3)c(F)cc2c1=O [Ciprofloxacin]			concentration at which the supercoiled form was lost (E. coli DNA gyrase): 0.75 µM
N.N.[Cl][Pt][Cl] [Cisplatin]	−0.16	inhibited bacterial growth	sensitization of XPA knockout versus parental HeLa [1]: 4 fold; average filament length (E. coli BL21(DE3) [2]; E. coli treated at the MIC, 24 h): 53 μm; IC50 (HEL299): 3.05 µM; NPM1 distribution phenotype (NPM1): Smaller changes in NPM1 distribution; IC50 (DU145 spheroids): 5.28 µM; IC50 (HL-60): 3.1 µM
COc1cccc2c1C(=O)c1c(O)c3c(c(O)c1C2=O)C[C@@](O)(C(=O)CO)C[C@@H]3O[C@H]1C[C@H](N)[C@H](O)[C@H](C)O1 [Doxorubicin]	0.55		
COc1cc([C@@H]2c3cc4c(cc3[C@@H](O[C@@H]3O[C@@H]5CO[C@@H](C)O[C@H]5[C@H](O)[C@H]3O)[C@H]3COC(=O)[C@H]23)OCO4)cc(OC)c1O [Etoposide]	0.39		
CC(=O)O[C@H]1C(=O)[C@@]2(C)[C@H]([C@H](OC(=O)c3ccccc3)[C@]3(O)C[C@H](OC(=O)[C@H](O)[C@@H](NC(=O)c4ccccc4)c4ccccc4)C(C)=C1C3(C)C)[C@]1(OC(C)=O)CO[C@@H]1C[C@@H]2O [Paclitaxel]	0.71	inhibited bacterial growth except for paclitaxel	filamentation (E. coli BL21(DE3) [2]; E. coli): no filament formation
CC[C@]1(O)C[C@@H]2CN(CCc3c([nH]c4ccccc34)[C@@](C(=O)OC)(c3cc4c(cc3OC)N(C)[C@H]3[C@@](O)(C(=O)OC)[C@H](OC(C)=O)[C@]5(CC)C=CCN6CC[C@]43[C@@H]65)C2)C1 [Vinblastine]	0.64		
CO[C@H]1/C=C/O[C@@]2(C)Oc3c(C)c(O)c4c(O)c(c(/C=N/N5CCN(C)CC5)c(O)c4c3C2=O)NC(=O)/C(C)=C\C=C\[C@H](C)[C@H](O)[C@@H](C)[C@@H](O)[C@@H](C)[C@H](OC(C)=O)[C@@H]1C [rifampicin]		inhibited bacterial growth	
CN(C)[C@@H]1C(O)=C(C(N)=O)C(=O)[C@@]2(O)C(O)=C3C(=O)c4c(O)cccc4[C@@](C)(O)[C@H]3C[C@@H]12 [tetracycline]		inhibited bacterial growth	
